# In ChEMBL document CHEMBL1154855 (Eur J Med Chem, 2010):
# What was measured:
# [1] = (§1) Cytotoxicity against Herpes simplex virus 2 G infected HEL cells by trypan blue exclusion method; format: cell-based; details: human, HEL cells infected with herpes simplex virus 2 G
# Method in brief: (§2)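 Uninfected confluent cultures were run in parallel with the infected cultures. Medium was replaced by 1 ml maintenance medium with serial compound concentrations; cell controls received no compound. Cultures were incubated at 37 °C. After 2 and 7 days, compound was withdrawn and viability was determined by trypan blue exclusion.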
# [2] = (§3) Cytotoxicity against Vaccinia virus infected HEL cells by trypan blue exclusion method; format: cell-based; details: human, HEL cells infected with vaccinia virus; method in brief: as §2
# [3] = (§4) Cytotoxicity against VSV infected HEL cells by trypan blue exclusion method; format: cell-based; details: human, HEL cells infected with VSV; method in brief: as §2
# [4] = tested on: Vesicular stomatitis virus; assay: Antiviral activity against VSV infected in HEL cells assessed as protection from virus-induced cytopathogenicity after 1 to 2 days by MTT assay; format: functional, organism-based
# [5] = tested on: Felid alphaherpesvirus 1; assay: Antiviral activity against Feline herpesvirus infected in cat CRFK cells assessed as protection from virus-induced cytopathogenicity by MTT assay; format: functional, organism-based; details: Felid alphaherpesvirus 1, CRFK
# [6] = Cytotoxicity against Feline coronavirus infected cat CRFK cells by trypan blue exclusion method; format: cell-based, Felis catus; method in brief: as §2
# [7] = (§5) Cytotoxicity against Herpes simplex virus 1 KOS infected HEL cells by trypan blue exclusion method; format: cell-based; details: human, HEL cells infected with herpes simplex virus 1 KOS; method in brief: as §2
# [8] = Cytotoxicity against Feline herpesvirus infected cat CRFK cells by trypan blue exclusion method; format: cell-based, Felis catus; method in brief: as §2
# [9] = tested on: Feline coronavirus; assay: Antiviral activity against Feline coronavirus infected in cat CRFK cells assessed as protection from virus-induced cytopathogenicity by MTT assay; format: functional, organism-based; details: Alphacoronavirus 1, CRFK
# [10] = tested on: Vero; assay: Cytotoxicity against PIV 3 infected african green monkey Vero cells by trypan blue exclusion method; format: cell-based; details: chlorocebus sabaeus, vero; method in brief: as §2
# [11] = tested on: Sindbis virus; assay: Antiviral activity against Sindbis virus infected in african green monkey Vero cells assessed as protection from virus-induced cytopathogenicity after 2 to 3 days by MTT assay; format: functional, organism-based
# [12] = tested on: HEL; assay: as §1; format: cell-based; details: human, hel; method in brief: as §2
# [13] = tested on: Respiratory syncytial virus; assay: Antiviral activity against Respiratory syncytial virus infected in human HeLa cells assessed as protection from virus-induced cytopathogenicity after 4 days by MTT assay; format: functional, organism-based; details: 96 h
# [14] = tested on: HEL; assay: Cytotoxicity against acyclovir-sensitive Herpes simplex virus 1 KOS infected HEL cells by trypan blue exclusion method; format: cell-based; details: human; method in brief: as §2
# [15] = tested on: MDCK; assay: Cytotoxicity against Influenza A virus subtype H3N2 infected MDCK cells by trypan blue exclusion method; format: cell-based, Canis lupus familiaris; details: dog
# [16] = tested on: Vero; assay: Cytotoxicity against Punta Toro virus infected african green monkey Vero cells by trypan blue exclusion method; format: cell-based; details: chlorocebus sabaeus, vero; method in brief: as §2
# [17] = Cytotoxicity against HIV1 3B-infected human MT4 cells by MTT assay; format: cell-based; details: MT4 cells infected with HIV-1 3B
# Method in brief: (§6)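 MT-4 cells (3 × 10^4 per well) were cultured in microdilution trays with various concentrations of compound, then incubated 5 days at 37 °C, and viable cell number was read by MTT.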
# [18] = tested on: Vesicular stomatitis virus; assay: Antiviral activity against VSV infected in human HeLa cells assessed as protection from virus-induced cytopathogenicity after 1 to 2 days by MTT assay; format: functional, organism-based
# [19] = tested on: HeLa; assay: Cytotoxicity against Respiratory syncytial virus infected human HeLa cells by trypan blue exclusion method; format: cell-based; details: hela; method in brief: as §2
# [20] = tested on: Vero; assay: Cytotoxicity against Human coxsackievirus B4 infected african green monkey Vero cells by trypan blue exclusion method; format: cell-based; details: chlorocebus sabaeus, vero; method in brief: as §2
# [21] = tested on: MDCK; assay: Cytotoxicity against Influenza B virus infected MDCK cells by trypan blue exclusion method; format: cell-based, Canis lupus familiaris; details: dog
# [22] = tested on: Influenza A virus; assay: Antiviral activity against Influenza A virus H1N1 infected in MDCK cells assessed as protection from virus-induced cytopathogenicity after 6 to 7 days by MTT assay; format: functional, organism-based
# [23] = tested on: HEL; assay: as §3; format: cell-based; details: human, hel; method in brief: as §2
# [24] = tested on: Human immunodeficiency virus 2; assay: Antiviral activity against HIV2 ROD infected in human MT4 cells assessed as protection from virus-induced cytopathogenicity after 5 days by MTT assay; format: functional, organism-based; details: Human immunodeficiency virus 2, ISOLATE ROD, MT4, 120 h
# Method in brief: (§7)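 MT-4 cells at 3 × 10^4 per well were infected with HIV (IIIB or ROD) at 50% cell culture infective doses. Graded compound concentrations were added immediately after infection. Plates were incubated for 5 days at 37 °C and viable cells were counted by MTT.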
# [25] = tested on: Human immunodeficiency virus 1; assay: Antiviral activity against HIV1 3B-infected in human MT4 cells assessed as protection from virus-induced cytopathogenicity after 5 days by MTT assay; format: functional, organism-based; details: Human immunodeficiency virus 1, 3B, MT4, 120 h; method in brief: as §7
# [26] = tested on: HeLa; assay: Cytotoxicity against Human coxsackievirus B4 infected human HeLa cells by trypan blue exclusion method; format: cell-based; details: hela; method in brief: as §2
# [27] = Cytotoxicity against HIV2 ROD infected human MT4 cells by MTT assay; format: cell-based; details: MT4 cells infected with HIV-2 ROD; method in brief: as §6
# [28] = tested on: Human alphaherpesvirus 1; assay: Antiviral activity against acyclovir-sensitive Herpes simplex virus 1 KOS infected in HEL cells assessed as protection from virus-induced cytopathogenicity after 2 to 3 days by MTT assay; format: functional, organism-based; details: Human alphaherpesvirus 1, KOS
# [29] = tested on: Human alphaherpesvirus 2; assay: Antiviral activity against Herpes simplex virus 2 G infected in HEL cells assessed as protection from virus-induced cytopathogenicity after 2 to 3 days by MTT assay; format: functional, organism-based; details: Human alphaherpesvirus 2, strain G
# [30] = tested on: HEL; assay: as §4; format: cell-based; details: human, hel; method in brief: as §2
# [31] = Selectivity index, ratio of CC50 for HIV2 ROD infected human MT4 cells to IC50 for […] ROD; format: functional
# [32] = tested on: Vero; assay: Cytotoxicity against Sindbis virus infected african green monkey Vero cells by trypan blue exclusion method; format: cell-based; details: chlorocebus sabaeus, vero; method in brief: as §2
# [33] = tested on: Human alphaherpesvirus 1; assay: Antiviral activity against Herpes simplex virus 1 KOS infected in HEL cells assessed as protection from virus-induced cytopathogenicity after 2 to 3 days by MTT assay; format: functional, organism-based; details: Human alphaherpesvirus 1, KOS
# [34] = tested on: Mammalian orthoreovirus 1; assay: Antiviral activity against Reovirus 1 infected in african green monkey Vero cells assessed as protection from virus-induced cytopathogenicity after 6 to 7 days by MTT assay; format: functional, organism-based; details: Mammalian orthoreovirus 1, Vero
# [35] = tested on: Punta Toro virus; assay: Antiviral activity against Punta Toro virus infected in african green monkey Vero cells assessed as protection from virus-induced cytopathogenicity by MTT assay; format: functional, organism-based
# [36] = tested on: Coxsackievirus B4; assay: Antiviral activity against Human coxsackievirus B4 infected in human HeLa cells assessed as protection from virus-induced cytopathogenicity after 2 days by MTT assay; format: functional, organism-based; details: Enterovirus B, 48 h
# [37] = tested on: HeLa; assay: Cytotoxicity against VSV infected human HeLa cells by trypan blue exclusion method; format: cell-based; details: hela; method in brief: as §2
# [38] = tested on: Vero; assay: Cytotoxicity against Reovirus 1 infected african green monkey Vero cells by trypan blue exclusion method; format: cell-based; details: chlorocebus sabaeus, vero; method in brief: as §2
# [39] = tested on: MDCK; assay: Cytotoxicity against Influenza A virus subtype H1N1 infected MDCK cells by trypan blue exclusion method; format: cell-based, Canis lupus familiaris; details: dog
# [40] = tested on: Coxsackievirus B4; assay: Antiviral activity against Human coxsackievirus B4 infected in african green monkey Vero cells assessed as protection from virus-induced cytopathogenicity after 2 days by MTT assay; format: functional, organism-based; details: Enterovirus B, 48 h
# [41] = tested on: Influenza B virus; assay: Antiviral activity against Influenza B virus infected in MDCK cells assessed as protection from virus-induced cytopathogenicity after 6 to 7 days by MTT assay; format: functional, organism-based
# [42] = tested on: Influenza A virus; assay: Antiviral activity against Influenza A virus H3N2 infected in MDCK cells assessed as protection from virus-induced cytopathogenicity after 6 to 7 days by MTT assay; format: functional, organism-based
# [43] = tested on: HEL; assay: as §5; format: cell-based; details: human, hel; method in brief: as §2
# [44] = tested on: Human respirovirus 3; assay: Antiviral activity against PIV 3 infected in african green monkey Vero cells assessed as protection from virus-induced cytopathogenicity after 6 to 7 days by MTT assay; format: functional, organism-based; details: Human respirovirus 3, Vero
structure (smiles),measurement,setting,value
Nc1nc2c(ncn2COC(CO)CO)c(=O)[nH]1 [GANCICLOVIR],CC50,[1],> 100000 nM
same,CC50,[2],> 100000 nM
same,CC50,[3],> 100000 nM
same,EC50,[4],> 100000 nM
same,EC50,[5],2600 nM
same,CC50,[6]; CRFK cells infected with feline coronavirus,> 100000 nM
same,CC50,[7],> 100000 nM
same,CC50,[8]; CRFK cells infected with feline herpesvirus,> 100000 nM
same,EC50,[9],> 100000 nM
COc1cc(/C=C/C(=O)CC(=O)/C=C/c2ccc(OCCOC(=O)CCC(NC(=O)c3ccc(NCc4cnc5nc(N)[nH]c(=O)c5n4)cc3)C(=O)O)c(OC)c2)ccc1O (centres undefined),CC50,[10],> 119 nM
same,EC50,[11],> 119 nM
same,CC50,[12],> 119 nM
same,EC50,[13],> 119 nM
same,CC50,[14],> 119 nM
same,CC50,[15],> 119 nM
same,CC50,[16],> 119 nM
same,CC50,[17],> 63 nM
same,EC50,[18],> 119 nM
same,CC50,[19],> 119 nM
same,CC50,[20],> 119 nM
same,CC50,[21],> 119 nM
same,EC50,[22],> 119 nM
same,CC50,[23],> 119 nM
same,IC50,[24],69 nM
same,IC50,[25],63 nM
same,CC50,[26],> 119 nM
same,CC50,[27],> 69 nM
same,EC50,[28],> 119 nM
same,EC50,[29],> 119 nM
same,CC50,[30],> 119 nM
same,Ratio CC50/IC50,[31],<1
same,CC50,[32],> 119 nM
same,EC50,[33],> 119 nM
same,EC50,[4],> 119 nM
same,EC50,[34],> 119 nM
same,EC50,[5],105 nM
same,EC50,[35],> 119 nM
same,EC50,[36],> 119 nM
same,CC50,[6]; crfk,> 119 nM
same,CC50,[37],> 119 nM
same,CC50,[38],> 119 nM
same,CC50,[39],> 119 nM
same,EC50,[40],> 119 nM
same,EC50,[41],> 119 nM
same,EC50,[42],> 119 nM
same,CC50,[43],> 119 nM
same,EC50,[44],> 119 nM
same,CC50,[8]; crfk,> 119 nM
same,EC50,[9],78 nM
